Assay results reported in ChEMBL document CHEMBL3352791, “Thioaryl naphthylmethanone oxime ether analogs as novel anticancer agents” (J Med Chem, 2014).
Active and inactive are the calls of the source. No cut-off for these calls is given here.

Key:
[1] = Safety index, ratio of IC50 for human MCF10A cells to EC50 for human ER-positive MDA-MB-231 cells; conditions: MCF10A cells versus
MDA-MB-231 [2] = test: Cell cycle arrest in human […] cells assessed as accumulation at S phase at 5 uM by propidium iodide staining by FACS analysis (reference value: 13.72%); format: functional
MDA-MB-231 [3] = test: Antiproliferative activity against human ER-positive MDA-MB-231 cells after 72 hrs by MTT assay; format: functional, cell-based; conditions: MDA-MB-231, 72 h
MDA-MB-231 [4] = test: Antiproliferative activity against human ER-positive MDA-MB-231 cells after 24 hrs by MTT assay; format: functional, cell-based; conditions: mda-mb-231
MDA-MB-231 [5] = test: Cell cycle arrest in human […] cells assessed as accumulation at S phase at 7.5 uM by propidium iodide staining by FACS analysis (reference value: 13.72%); format: functional
MCF7 [6] = test: Cell cycle arrest in human […] cells assessed as accumulation at subG1 phase at 2.5 uM by propidium iodide staining by FACS analysis (reference value: 0.1%); format: functional
[7] = Antiproliferative activity against human prostate, androgen receptor positive DU145 cells after 24 hrs by MTT assay; format: functional, cell-based, DU-145; conditions: du-145
MDA-MB-231 [8] = test: Inhibition of MMP9 expression in human MDA-MB-231 cells at 1 uM after 24 hrs by qPCR analysis; format: functional, cell-based
Procedure, shortened: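 MDA-MB-231 cells treated at 1µM. Transcript levels measured by qPCR with GAPDH as internal control.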

MDA-MB-231 [9] = test: Cytotoxicity against human […] cells assessed as cell viability at 5 uM by MTT assay in presence of z-IETD-FMK caspase-8 inhibitor; format: functional, cell-based
Procedure, shortened: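 Cells seeded 1×10^4/well in DMEM with 10% FBS, adhered overnight, serum-starved 4 h; pre-incubated 2 h with Z-IETD-FMK or Z-LEHD-FMK (10µM each), then 5μM compound for a further 24 h; viability by MTT.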

MCF7 [10] = test: Antiproliferative activity against human […] cells assessed as absence of growth recovery treated > 5 uM for 24 hrs followed by maintained in drug free medium for 72 hrs by MTT assay; format: functional, cell-based
MCF7 [11] = test: Antiproliferative activity against human […] cells at 2.5 to 7.5 uM by annexin V-FITC/propidium iodide staining-based flow cytometric analysis; format: functional, cell-based
[12] = target: Induced myeloid leukemia cell differentiation protein Mcl-1 (Homo sapiens) (UniProt Q07820); test: Inhibition of EGF-induced phosphorylated Mcl1 in human MDA-MB-231 cells at 1 uM by ELISA; format: cell-based
MCF7 [13] = test: Antiinvasion activity in human MCF7 cells assessed as inhibition of FBS-induced cell invaded to matrigel coated invasion chamber at 1 uM after 24 hrs by Transwell invasion assay; format: functional, cell-based
MDA-MB-231 [14] = test: Inhibition of INS expression in human MDA-MB-231 cells at 5 uM by ELISA; format: functional, cell-based
MDA-MB-231 [15] = test: Inhibition of IGF1 expression in human MDA-MB-231 cells at 5 uM by ELISA; format: functional, cell-based
[16] = target: High affinity cGMP-specific 3',5'-cyclic phosphodiesterase 9A (Homo sapiens) (UniProt O76083); test: Inhibition of PDE9A1 (unknown origin) activity at 1 to 10 uM
Procedure, shortened: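 Recombinant PDE isoform activity was read by fluorescence polarization. A binding reagent complexes with the nucleotide monophosphate that the phosphodiesterase generates from cAMP/cGMP, and this raises the polarization of the labelled substrate. Reference standards were PDE1A3 10µM IBMX, PDE2A3 1nM BAY 60-7550, PDE3CAT 1µM cilostazol, PDE4CAT rolipram, PDE5CAT 0.1µM sildenafil, PDE7A […], PDE8A1 10µM BRL-50481, PDE9A1 1µM SB 36216 and PDE11A1 dipyridamole.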

[17] = target: T1, Signal transducer and activator of transcription 1-alpha/beta (Homo sapiens) (UniProt P42224); test: Inhibition of basal level STAT1 phosphorylation in human MDA-MB-231 cells at 1 uM by ELISA; format: cell-based
T1 sequence (whole entry): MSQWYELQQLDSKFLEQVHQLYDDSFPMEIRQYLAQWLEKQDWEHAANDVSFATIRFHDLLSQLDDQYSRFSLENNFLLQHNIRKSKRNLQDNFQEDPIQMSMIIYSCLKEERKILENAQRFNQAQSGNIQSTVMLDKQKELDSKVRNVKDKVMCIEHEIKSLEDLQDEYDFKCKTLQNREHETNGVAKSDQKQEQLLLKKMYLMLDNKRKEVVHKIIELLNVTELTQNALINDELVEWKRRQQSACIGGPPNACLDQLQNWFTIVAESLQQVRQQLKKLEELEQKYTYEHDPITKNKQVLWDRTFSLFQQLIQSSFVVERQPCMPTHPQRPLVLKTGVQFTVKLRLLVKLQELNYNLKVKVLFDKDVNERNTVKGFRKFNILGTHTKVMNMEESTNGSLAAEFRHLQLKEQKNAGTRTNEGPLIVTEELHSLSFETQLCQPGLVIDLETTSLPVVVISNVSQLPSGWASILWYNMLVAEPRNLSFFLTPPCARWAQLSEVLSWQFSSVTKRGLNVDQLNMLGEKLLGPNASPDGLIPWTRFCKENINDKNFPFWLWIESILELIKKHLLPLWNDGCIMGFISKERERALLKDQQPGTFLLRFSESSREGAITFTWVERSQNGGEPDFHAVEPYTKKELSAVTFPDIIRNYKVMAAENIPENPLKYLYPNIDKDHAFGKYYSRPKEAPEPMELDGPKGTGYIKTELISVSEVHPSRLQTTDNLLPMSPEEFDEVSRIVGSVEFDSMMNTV

[18] = target: Signal transducer and activator of transcription 3 (Homo sapiens) (UniProt P40763); test: Inhibition of basal level STAT3 phosphorylation in human MCF7 cells at 1 uM by ELISA; format: cell-based
MDA-MB-231 [19] = test: Induction of cAMP level in human MDA-MB-231 cells at 0.1 to 25 uM; format: functional, cell-based
Procedure, shortened: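 MDA-MB-231 cells serum-starved for 4 h, treated with 500μM IBMX for 30 min, then exposed to compound for a further 30 min. Cellular cAMP read by HTRF kit.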

[20] = target: Epidermal growth factor receptor (Homo sapiens) (UniProt P00533); test: Inhibition of EGF-induced EGFR phosphorylation at Tyr845 in human MCF7 cells at 1 uM by ELISA; format: cell-based
[21] = target: Epidermal growth factor receptor (Homo sapiens) (UniProt P00533); test: Inhibition of EGF-induced EGFR phosphorylation at Tyr992 in human MDA-MB-231 cells at 1 uM by ELISA; format: cell-based
[22] = tested on: Mast/stem cell growth factor receptor Kit (Homo sapiens), P10721 [D816G]; test: Inhibition of cKit D816G mutant (unknown origin) at 10 uM
Procedure, shortened: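 Cell-free kinase profiling was run as a standard 33P-ATP-based in vitro kinase assay.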

MCF7 [23] = test: Antitumor activity against human MCF7 cells xenografted in NIH-3 mouse assessed as reduction in PCNA level in tumor at 16 mg/kg, po for 25 days by Western blot analysis; format: functional, organism-based; design: dose 16 mg/kg

Chain of Epidermal growth factor receptor (Homo sapiens) (P00533 whole entry): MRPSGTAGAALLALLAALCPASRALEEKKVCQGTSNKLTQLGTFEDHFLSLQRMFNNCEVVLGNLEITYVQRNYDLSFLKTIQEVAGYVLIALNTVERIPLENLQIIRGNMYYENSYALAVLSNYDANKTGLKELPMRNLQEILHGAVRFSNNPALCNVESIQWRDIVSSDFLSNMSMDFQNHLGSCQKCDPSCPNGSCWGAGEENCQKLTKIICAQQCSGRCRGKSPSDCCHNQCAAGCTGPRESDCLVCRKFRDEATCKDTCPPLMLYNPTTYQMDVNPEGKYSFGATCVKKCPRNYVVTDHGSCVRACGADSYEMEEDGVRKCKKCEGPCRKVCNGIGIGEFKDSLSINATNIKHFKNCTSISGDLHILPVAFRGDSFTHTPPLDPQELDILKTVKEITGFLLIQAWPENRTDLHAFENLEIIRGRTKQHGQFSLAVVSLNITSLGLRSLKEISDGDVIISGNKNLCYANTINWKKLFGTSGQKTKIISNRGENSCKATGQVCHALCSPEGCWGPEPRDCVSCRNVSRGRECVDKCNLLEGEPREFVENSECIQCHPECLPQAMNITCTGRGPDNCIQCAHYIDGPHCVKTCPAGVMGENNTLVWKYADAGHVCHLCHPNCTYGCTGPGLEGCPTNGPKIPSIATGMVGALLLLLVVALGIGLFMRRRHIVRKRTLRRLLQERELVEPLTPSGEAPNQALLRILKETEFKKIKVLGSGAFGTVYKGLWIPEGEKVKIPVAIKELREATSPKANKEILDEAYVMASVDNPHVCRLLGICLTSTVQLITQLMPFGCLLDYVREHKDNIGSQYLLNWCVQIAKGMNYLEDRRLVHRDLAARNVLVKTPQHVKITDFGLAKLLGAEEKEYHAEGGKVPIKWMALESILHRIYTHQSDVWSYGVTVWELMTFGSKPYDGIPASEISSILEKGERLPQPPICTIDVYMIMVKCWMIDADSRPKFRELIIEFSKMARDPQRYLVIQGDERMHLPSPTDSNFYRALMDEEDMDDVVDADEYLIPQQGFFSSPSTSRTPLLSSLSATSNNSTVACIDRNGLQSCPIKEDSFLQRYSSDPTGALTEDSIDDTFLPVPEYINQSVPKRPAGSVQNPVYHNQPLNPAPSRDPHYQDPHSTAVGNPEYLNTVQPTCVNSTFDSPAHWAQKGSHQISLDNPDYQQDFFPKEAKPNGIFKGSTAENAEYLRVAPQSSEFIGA
Chain of High affinity cGMP-specific 3',5'-cyclic phosphodiesterase 9A (Homo sapiens) (O76083 whole entry, canonical isoform): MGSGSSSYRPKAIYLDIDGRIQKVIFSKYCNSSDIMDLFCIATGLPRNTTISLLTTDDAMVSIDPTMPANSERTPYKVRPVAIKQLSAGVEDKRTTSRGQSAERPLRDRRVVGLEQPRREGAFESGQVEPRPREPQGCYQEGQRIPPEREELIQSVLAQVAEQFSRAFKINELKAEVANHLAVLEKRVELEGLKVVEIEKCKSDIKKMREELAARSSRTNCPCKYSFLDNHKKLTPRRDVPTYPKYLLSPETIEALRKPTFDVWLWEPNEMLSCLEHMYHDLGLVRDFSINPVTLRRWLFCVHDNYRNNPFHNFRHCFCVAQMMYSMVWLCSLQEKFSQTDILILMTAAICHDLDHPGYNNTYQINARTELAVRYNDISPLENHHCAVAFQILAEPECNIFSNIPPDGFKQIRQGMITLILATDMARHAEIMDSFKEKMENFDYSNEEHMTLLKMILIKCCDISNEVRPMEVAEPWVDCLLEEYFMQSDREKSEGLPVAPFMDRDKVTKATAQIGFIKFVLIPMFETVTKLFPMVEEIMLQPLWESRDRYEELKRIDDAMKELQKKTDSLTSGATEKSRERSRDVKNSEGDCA
Chain of Induced myeloid leukemia cell differentiation protein Mcl-1 (Homo sapiens) (Q07820 whole entry): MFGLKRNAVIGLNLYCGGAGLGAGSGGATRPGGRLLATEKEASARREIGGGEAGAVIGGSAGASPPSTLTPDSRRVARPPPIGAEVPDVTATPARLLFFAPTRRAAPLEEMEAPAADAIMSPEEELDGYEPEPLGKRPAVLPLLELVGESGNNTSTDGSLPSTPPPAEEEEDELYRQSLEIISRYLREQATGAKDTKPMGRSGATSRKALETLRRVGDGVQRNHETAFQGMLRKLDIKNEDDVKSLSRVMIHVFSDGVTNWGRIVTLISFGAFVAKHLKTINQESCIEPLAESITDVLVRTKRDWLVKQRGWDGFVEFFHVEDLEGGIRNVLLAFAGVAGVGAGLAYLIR
Chain of Signal transducer and activator of transcription 3 (Homo sapiens) (P40763 whole entry): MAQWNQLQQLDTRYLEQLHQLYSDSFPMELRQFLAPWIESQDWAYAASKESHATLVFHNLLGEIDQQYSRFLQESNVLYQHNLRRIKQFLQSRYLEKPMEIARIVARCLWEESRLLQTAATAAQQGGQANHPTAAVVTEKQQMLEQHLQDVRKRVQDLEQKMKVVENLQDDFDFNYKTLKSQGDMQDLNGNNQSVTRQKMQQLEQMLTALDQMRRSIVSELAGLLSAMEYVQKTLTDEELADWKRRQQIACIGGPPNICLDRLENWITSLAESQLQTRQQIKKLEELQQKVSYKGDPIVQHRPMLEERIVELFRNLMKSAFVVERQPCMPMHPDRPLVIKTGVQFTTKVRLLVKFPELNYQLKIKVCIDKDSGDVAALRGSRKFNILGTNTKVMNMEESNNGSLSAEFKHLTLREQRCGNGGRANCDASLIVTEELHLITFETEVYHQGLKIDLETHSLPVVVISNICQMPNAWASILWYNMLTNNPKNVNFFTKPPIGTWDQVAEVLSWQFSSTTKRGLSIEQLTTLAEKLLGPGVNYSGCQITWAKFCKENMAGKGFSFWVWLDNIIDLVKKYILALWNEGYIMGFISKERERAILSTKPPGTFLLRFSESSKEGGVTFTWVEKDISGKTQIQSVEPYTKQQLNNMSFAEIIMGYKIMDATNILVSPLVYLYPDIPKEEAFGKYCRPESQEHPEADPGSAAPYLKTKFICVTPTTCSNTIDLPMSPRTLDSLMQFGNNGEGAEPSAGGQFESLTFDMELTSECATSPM
Chain of Mast/stem cell growth factor receptor Kit (Homo sapiens), P10721 [D816G] (P10721 whole entry D816G): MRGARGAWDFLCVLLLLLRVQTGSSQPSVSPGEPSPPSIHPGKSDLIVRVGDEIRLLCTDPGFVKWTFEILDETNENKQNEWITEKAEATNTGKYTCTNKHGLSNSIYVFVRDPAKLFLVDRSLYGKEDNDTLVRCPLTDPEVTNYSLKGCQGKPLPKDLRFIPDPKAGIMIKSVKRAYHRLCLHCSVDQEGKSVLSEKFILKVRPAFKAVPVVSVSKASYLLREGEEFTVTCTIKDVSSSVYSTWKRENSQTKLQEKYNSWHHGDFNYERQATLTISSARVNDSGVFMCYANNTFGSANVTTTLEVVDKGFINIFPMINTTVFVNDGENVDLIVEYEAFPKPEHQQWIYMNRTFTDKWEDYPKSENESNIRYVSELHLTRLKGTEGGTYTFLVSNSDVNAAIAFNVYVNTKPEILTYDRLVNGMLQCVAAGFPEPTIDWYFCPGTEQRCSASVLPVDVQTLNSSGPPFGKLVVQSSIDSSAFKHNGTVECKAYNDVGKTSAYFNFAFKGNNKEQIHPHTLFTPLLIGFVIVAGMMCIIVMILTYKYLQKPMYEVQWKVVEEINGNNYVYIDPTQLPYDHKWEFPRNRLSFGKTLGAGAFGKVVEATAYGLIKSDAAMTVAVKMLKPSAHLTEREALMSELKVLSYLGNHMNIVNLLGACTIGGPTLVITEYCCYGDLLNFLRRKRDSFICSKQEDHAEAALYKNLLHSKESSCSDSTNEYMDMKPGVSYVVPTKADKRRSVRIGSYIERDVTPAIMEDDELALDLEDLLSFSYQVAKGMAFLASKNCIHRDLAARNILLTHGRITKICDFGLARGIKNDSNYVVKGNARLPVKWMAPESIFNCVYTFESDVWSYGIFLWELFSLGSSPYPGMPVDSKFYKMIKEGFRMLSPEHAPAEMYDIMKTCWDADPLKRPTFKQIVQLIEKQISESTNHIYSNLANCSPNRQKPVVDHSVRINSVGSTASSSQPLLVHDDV

## CCN(CC)CCO/N=C(\c1ccc(SC)cc1)c1cccc2ccccc12.O=C(O)C(=O)O
[1]
  selectivity ratio: 50
MDA-MB-231 [2]
  Activity: 3.65%
MDA-MB-231 [3]
  EC50: 1000 nM
MDA-MB-231 [4]
  EC50: 7.2 µM
MDA-MB-231 [5]
  Activity: 2.74%
MCF7 [6]
  Activity: 0.4%
[7]
  EC50: 9 µM

## CCN(CC)CCO/N=C(\c1ccc(SC)cc1)c1cccc2ccccc12
MDA-MB-231 [8]
  inhibition: Active
MDA-MB-231 [9]
  Activity: inactive
MCF7 [10]
  Activity: Active
MCF7 [11]
  Activity: Active
[12]
  inhibition: Active
MCF7 [13]
  Activity: Active
MDA-MB-231 [14]
  inhibition: inactive
MDA-MB-231 [15]
  inhibition: inactive
[16]
  inhibition: inactive
[17]
  inhibition: inactive
[18]
  inhibition: inactive
MDA-MB-231 [19]
  Activity: Active
[20]
  inhibition: Active
[21]
  inhibition: Active
[22]
  inhibition: inactive
MCF7 [23]
  inhibition: Active
